Square brackets hold non-standard residues; d marks the D form. Peptide text beside a SMILES is read from it. * marks the point of attachment. ξ: configuration not given here. Butanoyl(4-(4-HOPh)) = O=C(CCCc1ccc(O)cc1)*; ξαMeY = CC(N)(Cc1ccc(O)cc1)C(=O)O; pNA = O=[N+]([O-])c1ccc(N*)cc1; ξαMeF = CC(N)(Cc1ccccc1)C(=O)O; Bz = O=C(c1ccccc1)*
Key:
Canis familiaris [1] = assay: In vivo percent change in renal blood flow at 30 ug/Kg/min.; type: functional, Canis lupus familiaris, Kidney
Outline: (§1)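 Primary screen in anesthetized dogs (7-17 kg). Drug infused separately at 3, 30 and 300 µg/(kg min), each infusion lasting 5 min, at about 15-min intervals. Read-outs are renal blood flow, mean arterial blood pressure, heart rate, and RVR (MABP / mean RBF), as percent change. Significance thresholds are defined per number of dogs; n = 1-3 dogs.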

Canis familiaris [2] = assay: In vivo percent change in canine mean arterial blood pressure (MABP) at 300 ug/Kg/min.; type: functional, Canis lupus familiaris; outline: as §1
Canis familiaris [3] = assay: In vivo percent change in canine heart rate at 300 ug/Kg/min.; type: functional, Canis lupus familiaris; outline: as §1
Canis familiaris [4] = assay: In vivo percent change in canine mean arterial blood pressure (MABP) at 3 ug/Kg/min.; type: functional, Canis lupus familiaris; outline: as §1
Canis familiaris [5] = assay: In vivo percent change in canine heart rate at 30 ug/Kg/min.; type: functional, Canis lupus familiaris; outline: as §1
Canis familiaris [6] = assay: In vivo percent change in canine renal blood flow (RBF) at 300 ug/Kg/min.; type: functional, Canis lupus familiaris, Kidney; outline: as §1
Canis familiaris [7] = assay: In vivo percent change in canine renal vascular resistance (RVR) at 300 ug/Kg/min.; type: functional, Canis lupus familiaris; outline: as §1
Canis familiaris [8] = assay: In vivo percent change in canine renal vascular resistance (RVR) at 3 ug/Kg/min.; type: functional, Canis lupus familiaris; outline: as §1
Canis familiaris [9] = assay: In vivo percent change in canine renal blood flow (RBF) at 3 ug/Kg/min.; type: functional, Canis lupus familiaris, Kidney; outline: as §1
Canis familiaris [10] = assay: In vivo percent change in canine heart rate at 3 ug/Kg/min.; type: functional, Canis lupus familiaris; outline: as §1
Canis familiaris [11] = assay: In vivo percent change in canine renal vascular resistance (RVR) at 30 ug/Kg/min.; type: functional, Canis lupus familiaris; outline: as §1
Canis familiaris [12] = assay: In vivo percent change in canine mean arterial blood pressure (MABP) at 30 ug/Kg/min.; type: functional, Canis lupus familiaris; outline: as §1
[13] = Average max percent decrease in RVR (renal vascular resistance) was determined.
Outline: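 Secondary protocol in anesthetized dogs. Drug given as iv infusion at progressively increasing rates, each dose level for 5 min. The maximum effect is taken as the largest percent decrease in renal vascular resistance (RVR) reached with the compound. RVR is calculated as mean arterial blood pressure / mean renal blood flow.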

Canis familiaris [14] = assay: In vivo percent change in canine renal blood flow (RBF) at 30 ug/Kg/min.; type: functional, Canis lupus familiaris, Kidney; outline: as §1
Canis familiaris [15] = assay: Renal vasodilator activity in anesthetized dogs and percent change in renal vascular resistance (RVR) was determined at 30 ug/Kg/min; type: functional, Canis lupus familiaris; outline: as §1
Canis familiaris [16] = assay: Renal vasodilator activity in anesthetized dogs and percent change in renal vascular resistance (RVR) was determined at 30 ug/kg min; type: functional, Canis lupus familiaris; outline: as §1
Canis familiaris [17] = assay: Renal vasodilator activity in anesthetized dogs and percent change in mean arterial blood pressure (MABP) was determined at 3 ug/kg min; type: functional, Canis lupus familiaris; outline: as §1
Canis familiaris [18] = assay: Renal vasodilator activity in anesthetized dogs and percent change in renal blood flow (RBF) was determined at 3 ug/kg min; type: functional, Canis lupus familiaris, Kidney; outline: as §1
Canis familiaris [19] = assay: Renal vasodilator activity in anesthetized dogs and percent change in renal blood flow (RBF) was determined at 300 ug/kg min; type: functional, Canis lupus familiaris, Kidney; outline: as §1
Canis familiaris [20] = assay: Renal vasodilator activity in anesthetized dogs and percent change in mean arterial blood pressure (MABP) was determined at 300 ug/kg min; type: functional, Canis lupus familiaris; outline: as §1
Canis familiaris [21] = assay: Renal vasodilator activity in anesthetized dogs and percent change in mean arterial blood pressure (MABP) was determined at 30 ug/kg min; type: functional, Canis lupus familiaris; outline: as §1
Canis familiaris [22] = assay: Renal vasodilator activity in anesthetized dogs and percent change in renal vascular resistance (RVR) was determined at 300 ug/kg min; type: functional, Canis lupus familiaris; outline: as §1
Canis familiaris [23] = assay: Renal vasodilator activity in anesthetized dogs and percent change in heart rate (HR) was determined at 30 ug/kg min; type: functional, Canis lupus familiaris; outline: as §1
Canis familiaris [24] = assay: Renal vasodilator activity in anesthetized dogs and percent change in heart rate (HR) was determined at 3 ug/kg min; type: functional, Canis lupus familiaris; outline: as §1
Canis familiaris [25] = assay: Compound was evaluated for renal vasodilator activity and represented as ED15 (intravenous administration); type: functional; conditions: Canis lupus familiaris
Outline: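 Secondary protocol in anesthetized dogs with iv infusion at progressively increasing rates, each level infused 5 min. Potency is the cumulative dose (µg/kg) that lowered renal vascular resistance (MABP / mean RBF) by 15%. Minimum change needed for significance (p = 0.95) is 16% for RVR.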

[26] = Ratio of ED30 of iliac vascular resistant (IVR) to the ED15 of RVR (renal vascular resistance); type: functional
Outline: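 Anesthetized dogs in the secondary cumulative-infusion protocol, each dose level 5 min. Selectivity ratio is the dose giving a 30% change in iliac vascular resistance divided by the RVR ED15, the cumulative dose decreasing renal vascular resistance by 15%.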

Canis familiaris [27] = assay: Renal vasodilator activity in anesthetized dogs and percent change in renal blood flow (RBF) was determined at 30 ug/kg min; type: functional, Canis lupus familiaris, Kidney; outline: as §1
Canis familiaris [28] = assay: Renal vasodilator activity in anesthetized dogs and percent change in renal vascular resistance (RVR) was determined at 3 ug/kg min; type: functional, Canis lupus familiaris; outline: as §1
Canis familiaris [29] = assay: Renal vasodilator activity in anesthetized dogs and percent change in heart rate (HR) was determined at 300 ug/kg min; type: functional, Canis lupus familiaris; outline: as §1

Row | Molecule | Change (Canis familiaris [1]) | Change (Canis familiaris [2]) | Change (Canis familiaris [3]) | Change (Canis familiaris [4]) | Change (Canis familiaris [5]) | Change (Canis familiaris [6]) | Change (Canis familiaris [7]) | Change (Canis familiaris [8]) | Change (Canis familiaris [9]) | Change (Canis familiaris [10]) | Change (Canis familiaris [12]) | Decrease [13] | Change (Canis familiaris [15]) | further results
1 | CC(CN[C@@H](CCCN=C(N)N)C(=O)O)(Cc1ccccc1)NC(=O)[C@@H]1CCCN1 (stereo partly drawn) | 8% | -5% | -7% | 1% | 4% | 7% | -11% | 1% | 0% | 0% | 1% | – | – | Change (Canis familiaris [11]): -6%
2 | H-RPPGFSPFR-OH [BRADYKININ] | – | – | – | – | – | – | – | – | – | – | – | 67% | – | –
3 | Cl.Cl.NCCCNC(=O)[C@H](Cc1ccccc1)NC(=O)[C@@H]1CCCN1 | – | -3.5% | -1% | -0.5% | -1% | 6.5% | -9% | -3% | 3.5% | -1.5% | 0% | – | – | Change (Canis familiaris [11]): -5%; Change (Canis familiaris [14]): 5%
4 | N=C(N)NCCC[C@H](NC(=O)[C@@H]1Cc2ccccc2CN1C(=O)CCCc1ccc(O)cc1)C(=O)O | 2% | -2% | 0% | -1% | 0% | -12% | 11% | -6% | 7% | 1% | 1% | – | -1% | –
5 | O=C(NCC(=O)N1CCC[C@H]1C(=O)O)[C@@H](Cc1ccccc1)NC(=O)[C@@H]1CCCN1C(=O)CCCc1ccc(O)cc1 ({Butanoyl(4-(4-HOPh))}-P[dF]GP-OH) | 0% | -1% | -1% | 0% | -2% | -1% | -1% | -2% | 2% | 1% | -1% | – | -1% | –
6 | Cl.NCCCNC(=O)[C@H](Cc1ccccc1)NC(=O)[C@@H]1CCCN1C(=O)CCCc1ccccc1 | – | -2.7% | -5.3% | 0% | 0% | 6.5% | -8.9% | 0% | 0% | 0% | 0% | – | -3.8% | Change (Canis familiaris [14]): 5%
7 | CC(Cc1ccc(O)cc1)(NC(=O)[C@@H]1CCCN1C(=O)CCCc1ccc(O)cc1)C(=O)NCC(=O)N1CCC[C@H]1C(=O)O (stereo partly drawn) ({Butanoyl(4-(4-HOPh))}-P[ξαMeY]GP-OH) | 0.5% | 3% | -1.5% | -2% | 0% | 9% | -5.9% | -6% | 4% | -7% | 1% | 13% | -0.5% | –
8 | H-FSPFR-OH | – | – | – | – | – | – | – | – | – | – | – | 21% | – | –
9 | O=C(NCC(=O)N1CCC[C@H]1C(=O)O)[C@H](Cc1ccccc1)NC(=O)[C@@H]1CCCN1C(=O)CCCc1ccc(O)cc1 ({Butanoyl(4-(4-HOPh))}-PFGP-OH) | – | -1.5% | 1.5% | -2% | -1.5% | 7% | -8.5% | -4.5% | 2.5% | -2.5% | -1% | – | 74.5% | Change (Canis familiaris [14]): -43%
10 | CC(Cc1ccccc1)(NC(=O)[C@@H]1CCCN1C(=O)c1ccccc1)C(=O)N1CCC[C@H]1C(=O)O (stereo partly drawn) (Bz-Pro-[ξαMeF]-Pro-OH) | 0% | -4% | 0% | 0% | -6% | 0% | -4% | -4% | 4% | 3% | -5% | – | – | Change (Canis familiaris [11]): -5%
11 | CC(Cc1ccc(O)cc1)(NC(=O)[C@@H]1CCCN1C(=O)CCCc1ccc(O)cc1)C(=O)NCCCN.Cl (stereo partly drawn) | 3.5% | 0% | 3.5% | -2% | 4% | 10% | 8.5% | -9.5% | 8.5% | 1.5% | 1% | – | -3% | –
12 | N=C(N)NCCC[C@H](NC(=O)[C@H](Cc1ccccc1)NC(=O)[C@@H]1CCCN1C(=O)c1ccccc1)C(=O)Nc1ccc([N+](=O)[O-])cc1 (Bz-Pro-Phe-Arg-pNA) | – | – | – | – | – | – | – | – | – | – | – | 20% | – | Change (Canis familiaris [16]): -3%; Change (Canis familiaris [17]): 1.2%; Change (Canis familiaris [18]): 1.9%; Change (Canis familiaris [19]): 27%; Change (Canis familiaris [20]): -26.6%; Change (Canis familiaris [21]): 1.5%; Change (Canis familiaris [22]): -38.7%; Change (Canis familiaris [23]): -3%; Change (Canis familiaris [24]): 0%; ED15 (Canis familiaris [25]): 0.297 mg/kg; Ratio [26]: > 20; Change (Canis familiaris [27]): 4.8%; Change (Canis familiaris [28]): 0%; Change (Canis familiaris [29]): -10%
13 | CC(Cc1ccccc1)(NC(=O)[C@@H]1CCCN1C(=O)CCCc1ccc(O)cc1)C(=O)NCCCCCC(=O)O (stereo partly drawn) | -4% | 1% | -6% | 0% | -2% | 5% | -4% | -1% | 1% | -4% | 2% | – | 5% | –
